# Bioassay records: PubChem BioAssay, several laboratories
# Neddylation inh: inhibitors of human cullin neddylation. inhibition, % at 25 µM. hit rate 0.58% among 360,000. TR-FRET cullin neddylation, biochemical. P61081+Q13564; in the data active = inhibition above about 36%
# Arr AP2 block: inhibitors of human beta-arrestin and AP2 interaction; inhibition, % at 10 µM; hit rate 0.31% among 340,000; FITC-arrestin peptide / GST-AP2 beads, flow cytometry; AP2 beta2 appendage carries R879A mutation; AID 504490;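 active = inhibition above a set limit, near 3 SD of compounds lacking own fluorescence, cut at about 54% in these data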;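 note: plate controls were DMSO wells for no effect and 5 µM unlabelled arrestin peptide for full effect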
#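 System: GST-AP2 R879A bound to glutathione beads, E. coli-expressed. Also added: 50 nM FITC-arrestin peptide. Schedule: compound with beads 12 min RT, then probe 1 h RT. Signal: bead flow cytometry, FITC channel. Read-out basis: percent response.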
# Efflux pump mplx: inhibitors of Candida antifungal efflux pumps expressed in yeast | S. cerevisiae Candida pump triplex, Nile Red efflux | inhibition, % at 10 µM | hit rate 0.44% among 330,000;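 active = plate passing quality check with inhibition over a set limit, or well fluorescence over plate mean plus 4 SD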;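 note: Nile Red retained in pooled yeast measured as flow cytometry median fluorescence; 0% = buffer negative control and 100% = Enniatin B positive control; higher means more Nile Red kept so more efflux inhibition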
# DSG3 Ab inh: human desmoglein-3 autoantibody binding inhibition | P32926 | DSG3-coupled beads, scFv-anti-DSG3-GFP binding, flow cytometry; active compounds read low | binding (percent of control), % at 10 µM | hit rate 0.48% among 310,000 | AID 588358;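 active = binding more than 3 SD below its plate's average and above zero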;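 note: hits lower antibody fragment binding to DSG3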
# Target sequence (P32926 whole entry, looked up, the tested form may be a part): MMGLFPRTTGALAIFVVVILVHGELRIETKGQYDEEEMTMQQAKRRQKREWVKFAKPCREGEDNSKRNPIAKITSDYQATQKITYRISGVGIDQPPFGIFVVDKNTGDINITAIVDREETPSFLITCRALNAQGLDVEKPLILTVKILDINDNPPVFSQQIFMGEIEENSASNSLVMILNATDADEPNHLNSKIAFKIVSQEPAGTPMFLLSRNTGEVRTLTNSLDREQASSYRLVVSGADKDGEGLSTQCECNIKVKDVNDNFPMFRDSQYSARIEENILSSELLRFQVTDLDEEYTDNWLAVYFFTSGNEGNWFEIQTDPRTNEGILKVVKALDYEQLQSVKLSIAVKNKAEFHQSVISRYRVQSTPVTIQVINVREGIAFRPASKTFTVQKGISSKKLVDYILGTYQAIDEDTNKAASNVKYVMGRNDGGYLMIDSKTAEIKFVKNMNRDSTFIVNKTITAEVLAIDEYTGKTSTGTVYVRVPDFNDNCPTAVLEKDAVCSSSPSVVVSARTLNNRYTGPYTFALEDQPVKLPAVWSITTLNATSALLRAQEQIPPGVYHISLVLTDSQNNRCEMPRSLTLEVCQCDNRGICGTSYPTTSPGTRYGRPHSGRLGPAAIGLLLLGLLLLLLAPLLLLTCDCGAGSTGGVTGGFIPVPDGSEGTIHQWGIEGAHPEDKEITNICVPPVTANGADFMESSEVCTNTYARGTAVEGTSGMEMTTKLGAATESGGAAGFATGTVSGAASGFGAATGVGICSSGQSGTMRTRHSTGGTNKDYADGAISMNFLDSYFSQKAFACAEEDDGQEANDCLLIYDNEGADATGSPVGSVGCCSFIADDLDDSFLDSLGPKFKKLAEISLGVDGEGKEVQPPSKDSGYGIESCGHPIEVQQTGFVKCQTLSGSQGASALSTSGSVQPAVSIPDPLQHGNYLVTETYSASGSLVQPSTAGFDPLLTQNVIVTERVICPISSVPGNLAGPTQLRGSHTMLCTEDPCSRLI
# Active calls of the source: *; i = inactive; · = no result shown. An excerpt weighted towards active compounds, which were near 1.7% of everything screened.
SMILES,Neddylation inh,Arr AP2 block,Efflux pump mplx,DSG3 Ab inh
Nc1ccc2nc(CCCCCCCCc3nc4ccc(N)cc4[nH]3)[nH]c2c1,20.4,9.2,-0.2,92.3
CCOc1cc(/C=N/NC(=O)c2cccnc2)ccc1OCC(=O)N(C)C,0.5,35.9,-0.1,78.2*
CCNC(=S)N=Nc1c(O)[nH]c2ccc([N+](=O)[O-])cc12,-25.4,9.0,-0.1,39.8*
COc1cc2ccccc2cc1C(=O)NC(=S)Nc1nnn(C)n1,12.3,16.2,-0.1,-8.3*
O=c1c2c(nc3c(-c4ccccc4)c[nH]n13)CCCC2,37.8*,21.8,0.0,101.7
CCc1noc(C)c1C(=O)N(C)CC(=O)Nc1ccccc1C(F)(F)F,9.0,-3.0,-0.1,7.5*
O=C(COC(=O)c1cc2ccccc2oc1=O)Nc1ccc(F)cc1F,-23.2,30.7,0.0,98.5
Cc1ccc2nc3c(cc2c1)c(NS(=O)(=O)c1ccccc1)nn3CC(C)C,31.8,12.5,0.0,82.5*
O=C(/C=C/c1ccccc1)Nc1ccc2c(c1)C(=O)NC2=O,43.8*,-2.1,0.0,62.4
O=C(CC1OC(=O)c2ccccc21)NNC(=O)c1ccc(F)cc1 (centres undefined),9.8,3.3,-0.1,99.5
CCCOC(=O)CSc1nc(N)c(C#N)c(CC)c1C#N,i,-1.0,0.1,12.5*
COc1ccc(OC)c(/C=N\NC(=O)CSc2nnc(CCCc3ccc(OC)c(C)c3)o2)c1,37.0*,-1.3,-0.1,102.1
COc1ccc(/C=N/NC(=O)c2ccc(COc3cccc4cccnc34)cc2)cc1O,13.5,8.9,0.1,93.5
COc1ccc([C@H]2CC(=O)C=C(c3cccc(Cl)c3)C2)cc1OC,-52.2,0.7,0.0,102.7
Cc1ccc(S(=O)(=O)N(C)C)cc1NC(=O)C1CCCC1,8.6,-7.2,-0.1,114.9
O=C(Cn1nnc(-c2ccccc2)n1)N/N=C/c1cc([N+](=O)[O-])c(Cl)cc1Cl,5.6,4.0,-0.1,73.7*
O=C(CCCN1C(=O)/C(=C/c2cccs2)SC1=S)Nc1cccnc1,-15.3,0.6,-0.1,68.2*
CCOc1ccc(S(=O)(=O)c2c(C(=O)c3ccccc3)cnc3cc4c(cc23)OCCO4)cc1,i,5.3,-0.3,93.1
C#CCN(CC=C)C(=O)CCc1nnc(COc2ccccc2)o1,-3.7,2.1,-0.1,82.4
O=C(N/N=C/c1ccncc1)c1cc2c(ccc3ccccc32)o1,25.1,-0.7,-0.1,·
Cc1ccc(S(C)(=O)=O)cc1C(=O)N1CC(C(N)=O)Oc2ccccc21 (centres undefined),-0.5,2.9,0.1,102.9
C[C@@H]1CCCCO[C@H](CN(C)Cc2ccc(C(F)(F)F)cc2)[C@@H](C)CN([C@H](C)CO)C(=O)c2cc(NS(=O)(=O)c3cn(C)cn3)ccc2O1,4.1,·,·,·
COc1cc2ccccc2cc1C(=O)Nc1ccc(Br)cn1,-65.2,15.0,0.0,88.8*
Cc1ccc(C(c2c(NC(=O)c3ccco3)sc(C)c2C)N2CCOCC2)cc1 (centres undefined),·,·,·,100.9
COc1cc(C(=O)NCCNC(=O)c2ccco2)cc(OC)c1OC,-2.6,11.9,·,106.9
SMILES,Neddylation inh,Arr AP2 block,Efflux pump mplx,DSG3 Ab inh
Cc1ccc(C)c(N=Nc2ccc(O)c3ncccc23)c1,-29.1,102.9*,-0.1,80.3
Cc1ccc(CCNC(=O)C2CCN(S(=O)(=O)c3ccc4c(c3)CCC(=O)N4)CC2)cc1,-8.0,8.8,-0.1,77.0*
O=C(N/N=C/c1ccc2c(c1)OCO2)C(=O)Nc1ccccc1Cl,16.7,2.3,-0.1,91.1
O=C(NCCCN1CCOCC1)c1ccc2c(c1)N(Cc1ccccc1)C(=O)c1ccccc1S2,-6.2,-19.3,0.1,98.5
Cc1ccc(C)c(N2CCN(C(=O)c3ccc4nc(-c5ccco5)c(-c5ccco5)nc4c3)CC2)c1,24.8,23.5,0.1,69.4*
O=C(NCCCN1CCCC1=O)c1cc2ccccc2o1,6.4,2.7,0.0,96.6
CC(C)CCNC(=O)CN1N=C(c2ccc(Cl)cc2)CCC1=O,-0.1,6.9,0.0,104.6
O=C(O)CC(CNS(=O)(=O)c1cccc2nsnc12)c1ccccc1 (centres undefined),-19.1,30.6,-0.3,40.2*
COc1ccc(CNC(=O)c2ccc(-c3ccccc3)cc2)cc1,-7.1,10.1,0.1,105.7
CN(C)c1ccc(C#Cc2ccc3cc(CCCO)oc(=O)c3c2)cc1,-32.6,-2.6,0.0,84.2*
CCSC1=NN2CCS(=O)(=O)N=C2S1,9.8,9.6,-0.1,97.8
O=C(N/N=C/c1ccc([N+](=O)[O-])o1)c1sc2ccccc2c1Cl,-72.9,4.3,-0.1,81.8*
Cc1ccc(=O)n(C(C(=O)NCc2ccco2)C(=O)c2ccc(F)cc2)c1 (centres undefined),18.4,-0.5,0.0,100.6
C[C@@H](C(=O)NCc1c(F)cccc1Cl)N1C(=O)N2CCc3c([nH]c4ccccc34)[C@@]2(C)C1=O,1.7,24.1,0.6,103.9
